The list is not random: actives were taken first. Their share in the collection is about 2.5%.
Vif imaging = blocks HIV Vif function | HEK293T cells, Vif self-association by quenched fluorescence, imaging, 24 h | inhibition, % at 7.49 µM | actives 0.35% (n = 340,000) | AID 602346; in the data active = inhibition above about 50%, passing the limit was not always enough
SR-BI HDL uptake = blocks mouse SR-BI lipid uptake from DiI-HDL; Q61009; ldlA[mSR-BI] CHO cells, DiI-HDL uptake fluorescence, 3 h; inhibition, % at 12.5 µM; actives 0.96% (n = 320,000); AID 488896;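 active = mean replicate inhibition of at least 70% and a set share of replicates each scoring 70 or more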
Target sequence (Q61009 whole entry, looked up): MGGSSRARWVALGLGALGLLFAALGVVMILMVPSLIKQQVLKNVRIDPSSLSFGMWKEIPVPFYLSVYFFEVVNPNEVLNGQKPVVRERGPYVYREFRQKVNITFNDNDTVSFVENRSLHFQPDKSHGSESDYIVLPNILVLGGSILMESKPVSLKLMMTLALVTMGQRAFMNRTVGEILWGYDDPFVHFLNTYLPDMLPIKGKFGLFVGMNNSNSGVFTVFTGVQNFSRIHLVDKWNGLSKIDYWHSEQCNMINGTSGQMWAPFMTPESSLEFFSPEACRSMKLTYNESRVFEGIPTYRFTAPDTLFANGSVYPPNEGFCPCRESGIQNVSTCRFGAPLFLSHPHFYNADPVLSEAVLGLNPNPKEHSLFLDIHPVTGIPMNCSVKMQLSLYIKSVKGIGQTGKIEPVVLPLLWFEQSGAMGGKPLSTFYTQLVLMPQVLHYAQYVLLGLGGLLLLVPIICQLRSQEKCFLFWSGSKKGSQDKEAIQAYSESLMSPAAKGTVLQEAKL
SR-BI DiI-HDL act = enhances SR-BI lipid uptake from DiI-HDL; CHO ldlA[mSR-BI] cells, DiI-HDL uptake fluorescence, 3 h; 100 = double the neutral-control signal; activation, % at 12.5 µM; actives 0.096% (n = 320,000); AID 504775;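 active = mean replicate activation of at least 60% and every replicate at or above 60%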
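material = CHO ldlA[mSR-BI] cells | medium = Ham's F12 with 0.5% BSA, HEPES 25 mM, pH 7.4 | reagent = fluorescent DiI-HDL, 10 µg/mL final | compound dosing = single-point compound dose | incubation = 3 h, 37 °C | measured by = bottom-read fluorescence, 550/595 nm | measure = HDL uptake via cellular fluorescence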
SMARCA2 act = activators of SMARCA2 function | MG213 cells, MMTV-luciferase reporter, dexamethasone, overnight | activation, % at 9.1 µM | actives 1% (n = 370,000); in the data active = activation above about 7.8%
H9c2 TAG inh = triacylglycerol accumulation inhibition | AID 651582 | H9c2 cells, Nile Red lipid (TAG) fluorescence; cells loaded with 200 µM oleic acid | actives 0.66% (n = 230,000) | inhibition, % at 12.5 µM;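 active = pattern-corrected inhibition of lipid staining of at least 50% with the nuclear-stain viability signal not falling by more than 50%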
Of the large screens only hits and unclear results are named; the others gave an inactive call.

C=CCOC(=O)C1=C(C)NC(=S)NC1c1cccs1 (stereo unspecified)	SR-BI HDL uptake 78 (no result: H9c2 TAG inh)
COc1ccc([C@H]2C(C(=O)O)=C[C@@H](C(C)(C)C)N2S(=O)(=O)c2ccc(C)cc2)cc1OC	none (no result: Vif imaging)
Cc1sc(NC(=O)c2sc3nc4c(C)cccc4cc3c2N)c(C#N)c1C	Vif imaging 53, SR-BI HDL uptake 90
O=c1cc(-c2ccc(Cl)c(Cl)c2)[nH][nH]1	none
Cc1nc(C(=O)Nc2ccc(Cl)cc2)sc1C1(C)CC(c2cccc([N+](=O)[O-])c2)=NO1 (stereo unspecified)	SR-BI HDL uptake 77 (no result: Vif imaging, H9c2 TAG inh)
O=C(CC(=O)Nc1ccccn1)Nc1ccccn1	none
O=C(OCc1ccc(C(=O)c2ccccc2)cc1)c1cccc(-c2nnc(-c3ccccc3)o2)c1	none (no result: Vif imaging, H9c2 TAG inh)
Cc1ccc(C(=O)Nc2nc(C(N)Cc3ccc(C(F)(F)F)cc3)cs2)cc1 (stereo unspecified)	none (no result: SR-BI HDL uptake, SR-BI DiI-HDL act)
COc1cc(O)c(C(CC(=O)N2CCCC2)c2ccc(N(C)C)cc2)c(OC)c1 (stereo unspecified)	Vif imaging 74
CCOC(=O)c1cnc2cc(-c3ccc(Cl)cc3)nn2c1N	SR-BI HDL uptake 86.4 (no result: H9c2 TAG inh)
COc1ccc(C[C@@H]2CN3C(=NC[C@@H]3Cc3ccc(O)cc3)N2C[C@H](C)NC(=O)CCC2CCCCC2)cc1	none (no result: SMARCA2 act)
O=C1C(=Cc2ccc(F)cc2)Cc2ccccc21	none (no result: SR-BI HDL uptake, SR-BI DiI-HDL act, H9c2 TAG inh)
O=C(N/N=C(\c1ccccc1)c1ccccn1)c1cccc([N+](=O)[O-])c1	H9c2 TAG inh 55 (no result: SMARCA2 act)
Cc1cc(C)cc(C(=O)OCCCN(C)C2CN(Cc3cn(Cc4cccc(F)c4)nn3)S(=O)(=O)C2)c1 (stereo unspecified)	none (no result: Vif imaging, SR-BI HDL uptake, SR-BI DiI-HDL act, H9c2 TAG inh)
Cc1cccc(NC(=O)C2CCN(S(=O)(=O)c3c(C)c(C)cc(C)c3C)CC2)n1	SR-BI HDL uptake 72.8 (no result: Vif imaging)
CN(C)CCCNC(=O)C[C@@H]1CC[C@@H]2[C@H](COc3ccc(NC(=O)c4cccc(F)c4)cc3C(=O)N2C)O1	none (no result: Vif imaging, SR-BI HDL uptake, SR-BI DiI-HDL act, H9c2 TAG inh)
COc1cc2c(OC(C)=O)c3c(c(-c4ccc5c(c4)OCO5)c2cc1OC)C(=O)OC3	Vif imaging 173 (no result: H9c2 TAG inh)
CCOC(=O)C1CCCN(C(=O)c2cc(-c3ccc(F)cc3)nc3ccccc23)C1 (stereo unspecified)	SR-BI HDL uptake 70
CC(C)Oc1ccccc1/C=N/NC(=O)c1ccccc1Cl	SR-BI HDL uptake 77
O=C(Cn1ncc(Cl)c(Cl)c1=O)N1CCN(Cc2ccccc2)CC1	H9c2 TAG inh 64
Cc1nc(CNS(=O)(=O)c2ccc(Br)cc2)cs1	none (no result: Vif imaging, H9c2 TAG inh)
CC(=NNC(=S)N1CCCCC1)c1cccc(C)n1	none
Cc1ccc(N=C2NC(=O)CC(C(=O)Nc3ccc4c(c3)OCO4)S2)cc1 (stereo unspecified)	none
NC(=O)c1ccccc1NC(=O)c1cc(S(=O)(=O)N2CCCCC2)ccc1N1CCOCC1	none
COc1cc(-c2noc(C)c2/C=C/c2ccc(C(=O)O)cc2)cc(OC)c1OC	none
CCCCc1ccc(NC(=S)Nc2ccc(Nc3ccc(OC)cc3)cc2)cc1	SR-BI HDL uptake 81
CCOC(=O)N1CCN(C(=S)NC(=O)c2cncc(Br)c2)CC1	SR-BI DiI-HDL act 69
O=C(Nc1c(C(=O)N2CCOCC2)cnn1-c1ccccc1)c1ccc(F)cc1	none
COc1cc2c(cc1OC)CN(CC(=O)Nc1cccc(C(F)(F)F)c1)CC2	none (no result: H9c2 TAG inh)
COC(=O)[C@H](C)N(Cc1cn(Cc2ccccc2)nn1)S(=O)(=O)c1ccccc1Br	SMARCA2 act 7.8 (no result: Vif imaging, SR-BI HDL uptake, SR-BI DiI-HDL act, H9c2 TAG inh)
Cc1ccc(C(CC(N)=O)c2ccco2)cc1 (stereo unspecified)	SR-BI DiI-HDL act 71
CCN(CC)C(=O)CC[C@@H]1CC[C@]2(CCCN(Cc3cccnc3)C2)O1	none (no result: Vif imaging, SR-BI HDL uptake, SR-BI DiI-HDL act, H9c2 TAG inh)
Cc1nc(C(=O)NC2CCCCC2)sc1C1(C)CC(c2cccc([N+](=O)[O-])c2)=NO1 (stereo unspecified)	SR-BI HDL uptake 76
O=C(NC(=S)Nc1nc2c(s1)CCCC2)c1ccc(C(=O)c2ccccc2)cc1	SR-BI HDL uptake 76 (no result: H9c2 TAG inh)
CN1C(=O)[C@@]2(O[C@H]3C=CC=CN3C3=C2C(=O)CCC3)c2cc([N+](=O)[O-])ccc21	none (no result: Vif imaging, SR-BI HDL uptake, SR-BI DiI-HDL act, H9c2 TAG inh)
O=C(OCc1ccccc1)c1cccc(-c2nnc(-c3ccccc3)o2)c1	SR-BI DiI-HDL act 62.4 (no result: H9c2 TAG inh)

From PubChem
